Source: PubChem (Johns Hopkins Ion Channel Center)
Kir21 block: Kir2.1 (mouse) channel inhibition; P35561; HEK293-Kir2.1, FluxOR thallium flux fluorescence; hits give low values; B-score at 10 µM; actives 0.85% (n = 310,000); AID 1672;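 active = fluorescence ratio B-score at or below minus 3 SD of library scores, with starting-brightness B-score within 2 SD, cut at about -4.2 in these data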;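 note: channel flux triggered by added potassium and thallium sulfate stimulus; B-score of peak minus minimum fluorescence over baseline after thallium stimulus; more negative B-score means stronger Kir2.1 block with less thallium influx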
KCNK9 inh: human KCNK9 channel inhibition. HEK293 KCNK9, FluxOR thallium flux fluorescence; hits give low values. B-score at 10 µM. actives 1.2% (n = 310,000). AID 488922;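 active = ratio B-score over 3 SD below the library mean, with starting fluorescence within 5 SD of its mean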;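 note: negative B-score means less thallium flux so channel inhibition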
hERG protect: compounds protecting human hERG from proarrhythmic drug block; Q12809; CHO-hERG, FluxOR thallium flux, dofetilide IC70 present; activation (rescue from dofetilide block), less the hit threshold, % at 10 µM; actives 0.51% (n = 310,000);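 active = activation above the mean of controls blocked by dofetilide plus 5 SD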;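 note: thallium influx through hERG after potassium depolarization seen as dye fluorescence rise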
KCNQ1 block: blocks the human KCNQ1 potassium channel; P51787; CHO-K1 KCNQ1, FluxOR thallium flux fluorescence; hits give high values; actives 1.3% (n = 310,000); B-score at 10 µM;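 active = compounds whose thallium flux B-score, printed positive for inhibition, exceeds three library SD while starting fluorescence stays within three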;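 note: channel opened by potassium depolarization with thallium stimulus after 20 min compound exposure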
Target sequence (P51787 whole entry, looked up): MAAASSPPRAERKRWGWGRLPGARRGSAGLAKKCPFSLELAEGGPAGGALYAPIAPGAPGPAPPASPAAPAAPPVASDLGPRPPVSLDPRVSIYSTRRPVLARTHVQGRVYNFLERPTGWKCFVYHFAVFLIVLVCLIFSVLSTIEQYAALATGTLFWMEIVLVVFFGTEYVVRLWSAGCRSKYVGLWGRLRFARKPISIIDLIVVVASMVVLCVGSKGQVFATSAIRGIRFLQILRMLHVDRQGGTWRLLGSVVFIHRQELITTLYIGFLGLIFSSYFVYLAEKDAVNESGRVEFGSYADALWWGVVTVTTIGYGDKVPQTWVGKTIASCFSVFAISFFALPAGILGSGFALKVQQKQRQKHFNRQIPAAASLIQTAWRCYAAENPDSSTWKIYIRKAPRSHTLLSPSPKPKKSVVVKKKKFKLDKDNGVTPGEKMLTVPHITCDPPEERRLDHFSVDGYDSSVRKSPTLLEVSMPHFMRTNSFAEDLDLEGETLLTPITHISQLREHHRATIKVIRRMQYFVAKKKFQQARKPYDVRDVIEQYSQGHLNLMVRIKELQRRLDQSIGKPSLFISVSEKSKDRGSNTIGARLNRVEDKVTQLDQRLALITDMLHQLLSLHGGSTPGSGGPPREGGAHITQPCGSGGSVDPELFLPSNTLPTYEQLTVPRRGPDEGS
KCNQ1 act: human KCNQ1 channel potentiation or activation | B-score at 10 µM | actives 0.35% (n = 310,000) | AID 2648 | CHO-K1 KCNQ1, thallium flux FluxOR fluorescence; hits give high values;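 active = fluorescence ratio B-score, a plate-corrected score, at least three library SD, with initial intensity B-score within 5 SD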
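System: CHO-K1 cells stably expressing KCNQ1 / Medium: assay buffer for compound exposure, DMSO matched across wells / Reagent: thallium- and potassium-containing depolarizing buffer / Compound: one concentration, matched DMSO / Incubation: 20 min compound pretreatment at room temperature / Measured by: kinetic FluxOR fluorescence, 10 s baseline plus 110 s post-stimulus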
KCNK3 inh: human KCNK3 channel inhibition, primary screen. CHO-KCNK3 thallium flux, FluxOR fluorescence; hits give low values. actives 0.84% (n = 340,000). B-score at 10 µM. O14649;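 active = B-score under library mean minus 4 SD, starting fluorescence ratio at most library mean plus 5 SD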;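 note: more negative B-score means stronger inhibition of thallium flux through KCNK3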
* marks the source's active call; other numbers are inactive results. An excerpt weighted towards active compounds, which were near 3.7% of everything screened.

`Cc1cc(C(=O)Cn2nnc(-c3ccc(Cl)cc3)n2)c(C)n1CC1CCCO1` (stereo not drawn) gave Kir21 block 0.31, KCNK9 inh inactive, hERG protect -3, KCNQ1 block inactive, KCNQ1 act inactive and KCNK3 inh inactive.
For C=CCn1c(SCC(=O)N(C)c2c(N)n(Cc3ccccc3)c(=O)[nH]c2=O)nnc1-c1ccccc1OC the results were Kir21 block -0.46, KCNK9 inh inactive, hERG protect -12, KCNQ1 block inactive, KCNQ1 act inactive and KCNK3 inh inactive.
Screening O=C(NCc1ccncc1)c1ccccc1Nc1ccc(SC(F)F)cc1 returned Kir21 block -0.53, KCNK9 inh inactive, hERG protect -2, KCNQ1 block inactive, KCNQ1 act inactive and KCNK3 inh inactive.
Screening O=C(CN1CCN(Cc2ccccc2)CC1)Nc1cccc(Br)c1 returned Kir21 block -4.6*, KCNK9 inh inactive, hERG protect -3, KCNQ1 block inactive, KCNQ1 act inactive and KCNK3 inh inactive.
COc1ccccc1C(O)(c1ccccc1)c1ccccc1OC was read as KCNK3 inh -10*.
CCOc1ccc(-n2ccnc2SCC(=O)N2CCCc3ccccc32)cc1 was read as Kir21 block -6.7*, KCNK9 inh inactive, hERG protect -5, KCNQ1 block inactive, KCNQ1 act inactive and KCNK3 inh inactive.
COc1cccc(CN2CCN(c3ccc(F)cc3)C2=O)c1 was read as Kir21 block 1.3, KCNK9 inh inactive, hERG protect -1, KCNQ1 block inactive, KCNQ1 act inactive and KCNK3 inh inactive.
Screening COc1ccc(-n2cc(-c3ccccc3)c3c(NN4CCOCC4)ncnc32)cc1 returned Kir21 block -0.16, KCNK9 inh inactive, hERG protect -25, KCNQ1 block 9*, KCNQ1 act inactive and KCNK3 inh inactive.
For C1CCc2c(c(N3CCOCC3)nc3sc4c(N5CCOCC5)nnnc4c23)C1 the results were KCNK3 inh inactive.
CC1COc2ccccc2N1S(=O)(=O)c1ccc(Cl)cc1 (stereo not drawn) was read as Kir21 block -4.4*, KCNK9 inh inactive, hERG protect -17, KCNQ1 block inactive, KCNQ1 act inactive and KCNK3 inh inactive.
COc1ccc(C(=O)CC(=O)C(=O)Nc2ccc(C)cc2Cl)cc1 was read as Kir21 block 0.89, KCNK9 inh inactive, hERG protect 56*, KCNQ1 block inactive, KCNQ1 act inactive and KCNK3 inh inactive.
CC[n+]1c(C)sc2sc3ccccc3c21 was read as Kir21 block -0.02, KCNK9 inh inactive, hERG protect -21, KCNQ1 block inactive and KCNQ1 act inactive.
`Cn1ccnc1C(=O)c1cccc(Br)c1` gave Kir21 block -0.57, KCNK9 inh inactive, hERG protect -6, KCNQ1 block inactive, KCNQ1 act inactive and KCNK3 inh inactive.
For O=c1c2c3c(sc2[nH]c(=S)n1Cc1ccco1)CCC3 the results were Kir21 block -0.05, KCNK9 inh inactive, hERG protect 11*, KCNQ1 block inactive, KCNQ1 act 15* and KCNK3 inh inactive.
For CC(Oc1ccc2ccc(=O)oc2c1)C(=O)N1CCOCC1 (stereo not drawn) the results were Kir21 block -0.18, KCNK9 inh inactive, hERG protect -14, KCNQ1 block inactive, KCNQ1 act inactive and KCNK3 inh inactive.
O=C(NC(=S)N(CC1CCC1)CC1CCCO1)c1cccc([N+](=O)[O-])c1 (stereo not drawn) was read as Kir21 block 0.37, KCNK9 inh inactive, hERG protect 7.9*, KCNQ1 block inactive, KCNQ1 act 16* and KCNK3 inh inactive.
For O=C(NC(=S)Nc1nc2c(s1)CCCC2)c1ccc(C(=O)c2ccccc2)cc1 the results were Kir21 block 1.9, KCNK9 inh inactive, hERG protect 14*, KCNQ1 block inactive, KCNQ1 act 9* and KCNK3 inh inactive.
`Cc1ccc(-c2ocnc2C(=O)Nc2ccccc2NC(=O)c2ccccn2)cc1` gave Kir21 block 1.9, KCNK9 inh inactive, hERG protect -7, KCNQ1 block inactive, KCNQ1 act inactive and KCNK3 inh inactive.
Oc1ccccc1CN1CCN(C(O)(c2ccccc2)c2ccccc2)CC1 was read as Kir21 block -7.3*, KCNK9 inh inactive, hERG protect -10, KCNQ1 block inactive, KCNQ1 act inactive and KCNK3 inh inactive.
CC[n+]1c(/C=C2\C=C(C)CC(C)C2)sc2ccccc21 (stereo not drawn) was read as Kir21 block -0.1, KCNK9 inh inactive, hERG protect -23, KCNQ1 block 6*, KCNQ1 act inactive and KCNK3 inh inactive.
CCOc1cc(C(=O)N=c2sccn2C)ccc1OC(F)F was read as Kir21 block -0.47, KCNK9 inh inactive, hERG protect -10, KCNQ1 block inactive, KCNQ1 act inactive and KCNK3 inh inactive.
For OC(CNCc1ccccc1)Cn1ccc2ccccc21 (stereo not drawn) the results were Kir21 block -5.2*, KCNK9 inh inactive, hERG protect -4, KCNQ1 block inactive, KCNQ1 act inactive and KCNK3 inh inactive.
For COc1cc(OC)cc(C(=O)N(Cc2ccco2)c2c(N)n(Cc3ccccc3)c(=O)[nH]c2=O)c1 the results were KCNK3 inh inactive.
Screening COc1ccc2oc(C(=O)N3CCN(S(=O)(=O)c4c(C)c(C)cc(C)c4C)CC3)c(C)c2c1 returned KCNK3 inh inactive.
Screening Oc1ccc(N=Nc2nc(-c3ccccc3)c(-c3ccccc3)[nH]2)cc1 returned Kir21 block 0.4, KCNK9 inh -7.4*, hERG protect -22, KCNQ1 block inactive, KCNQ1 act inactive and KCNK3 inh inactive.
Screening Cc1cccc(Oc2ccc(NC(=O)c3ccccc3C(=O)O)cc2)c1C returned Kir21 block -0.48, KCNK9 inh inactive, hERG protect 5.6*, KCNQ1 block inactive, KCNQ1 act inactive and KCNK3 inh inactive.
Fc1ccc(-n2c(Cc3cccs3)n[nH]c2=S)cc1Cl was read as Kir21 block -4.2*, KCNK9 inh inactive, hERG protect -8, KCNQ1 block inactive, KCNQ1 act inactive and KCNK3 inh inactive.
Screening COc1cc(/C=C(\C#N)c2nc3ccccc3s2)cc([N+](=O)[O-])c1O returned Kir21 block -0.51, KCNK9 inh inactive, hERG protect -17, KCNQ1 block 6*, KCNQ1 act inactive and KCNK3 inh inactive.
